Bioassay records from PubChem BioAssay.
Compounds with a hit are over-represented: about 3.9% of the library has one in this group of screens.
APP 5'UTR act – APP 5'UTR luciferase reporter activation; AID 1276; activation, % at 2 µM; 190,000 tested, 1% active; SH-SY5Y APP 5'UTR luciferase reporter, luminescence; zero percent = DMSO vehicle wells;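 active = activation above a set limit, based on mean plus 3 SD of controls, cut at about 140% in these data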
Rad51 HR inh – Rad51 (human) homologous recombination inhibition. Q06609. hRad51 DNA strand exchange, fluorescence dequenching. inhibition, % at 10 µM. 200,000 tested, 0.085% active;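 active = inhibition above 40% at the single screening dose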;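 also: 0% = DMSO control wells and 100% = blanks with heterologous ssDNA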
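material = hRad51 filaments on single-stranded DNA | timing = filaments 15 min 37 °C, then compound 30 min | signal = FRET fluorescence dequenching, excitation 485 nm, emission 520 nm | benchmarks = control wells and blank wells on each plate | evaluation = percent inhibition relative to plate controls and blanks | compound = 10 µM final, single point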
FLuc act counter – affects firefly luciferase, flagging false hits in luciferase stimulation screens; activation factor at 10 µM; P08659; 200,000 tested, under 10 active; ATPlite luciferase biochemical, luminescence, 10 min; 0 = ATP-free wells, 1 = DMSO control;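 active = luciferase activation factor, scaled between plate controls, of at least 2 with compound at 10 µM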
Target sequence (P08659 whole entry, looked up): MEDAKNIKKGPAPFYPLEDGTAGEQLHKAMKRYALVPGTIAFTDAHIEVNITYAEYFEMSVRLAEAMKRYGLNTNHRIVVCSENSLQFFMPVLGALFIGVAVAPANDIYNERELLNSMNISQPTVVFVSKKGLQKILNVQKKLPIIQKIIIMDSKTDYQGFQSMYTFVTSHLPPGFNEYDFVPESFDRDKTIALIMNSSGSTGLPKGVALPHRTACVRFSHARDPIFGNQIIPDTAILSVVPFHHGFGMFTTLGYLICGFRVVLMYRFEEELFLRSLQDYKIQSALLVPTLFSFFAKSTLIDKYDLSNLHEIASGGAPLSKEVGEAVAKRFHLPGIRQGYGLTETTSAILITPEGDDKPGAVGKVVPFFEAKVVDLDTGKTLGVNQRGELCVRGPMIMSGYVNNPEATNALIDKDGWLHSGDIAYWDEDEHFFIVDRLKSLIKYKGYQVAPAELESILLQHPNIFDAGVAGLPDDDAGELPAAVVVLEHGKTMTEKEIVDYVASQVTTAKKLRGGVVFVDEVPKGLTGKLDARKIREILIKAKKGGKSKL
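System: cell-free luciferase reagent; medium: PBS as buffer for the ATP substrate; doses: test compounds dosed from 2 mM stocks in 100% DMSO; incubation: 10 min, room temperature; measured by: luminescence from luciferase reaction; read-out: luciferase activation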
NF-kB expr up – raises NF-kB expression in human neuronal cells. NF-kB reporter expression; hits give high values. fold change at 12.5 µM. 190,000 tested, 1.6% active; in the data active = fold change above about 3.3
STAT1 activator – activators of IFN-gamma induced STAT1 signaling | 200,000 tested, 2.6% active | NIH 3T3 STAT1-luciferase reporter, luminescence; 100% = IFN-gamma alone, no compound | AID 932 | activation (% of control), % at 5.5 µM;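 active = activation above the screen-wide mean activation plus 3 SD, cut at about 130% in these data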;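 also: raw ratio to IFN-gamma control signal so 100% means no change and 0% no light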
FLuc inhib CS – inhibits firefly luciferase, flagging false hits in luciferase inhibition screens. ATPLite firefly luciferase biochemical luminescence, 10 min. 200,000 tested, 1.5% active. inhibition, % at 10 µM;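 active = inhibition above about 50% when tested at 10 µM, limit read from the data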
Active calls of the source: *; / = no result shown.

SMILES	APP 5'UTR act	Rad51 HR inh	FLuc act counter	NF-kB expr up	STAT1 activator	FLuc inhib CS
CC(C)N(C(C)C)S(=O)(=O)c1ccc(NN)nc1	/	43.2*	/	/	/	/
c1ccc2nc(-c3nccs3)ccc2c1	39.1	5.9	0.8	1.17	131.2*	24.1
CCOC(=O)CSc1nc(-c2ccc3c(c2)OCO3)ccc1C#N	201.8*	4.9	0.9	0.74	125.5	12.9
Cc1nnc(C)c2c(C)n(Cc3ccc4c(c3)OCO4)c(C)c12	0.5	3.5	1.1	0.92	89.2	-6.5
Cc1sc(NC(=O)c2ccc(Br)s2)c(C(N)=O)c1C	108.0	1.9	0.7	5.2*	145.5*	31.8
Cn1c(=NC(=O)COc2ccccc2)sc2ccccc21	58.4	-5.8	0.7	3.58*	148.2*	25.5
CC(C)OCCCNC(=S)NNC(=O)c1ccc(Cl)c(Cl)c1	8.2	-2.6	1	0.96	112.4	-1.8
Cc1ccc(/C(N)=N/OC(=O)c2ccco2)cc1	162.0*	-3.9	0.4	5.2*	94.3	59.9*
COc1cc(C(O)c2nc3ccccc3s2)cc(OC)c1OC (stereo not drawn)	/	19.0	/	/	/	/
CCCNC(=O)c1nnsc1Sc1ccc(Cl)cc1	11.6	-1.1	0.9	1.4	109.8	5.4
CC1Cc2ccccc2N1C(=O)CSc1ncc(-c2ccc(F)cc2)n1C (stereo not drawn)	104.3	1.6	0.8	0.93	133.1*	24.0
O=C1COc2ccc(C(=O)/C=C/c3ccccc3)cc2N1	5.8	/	0.9	3.32*	97.8	9.7
C/C(=C\C(=O)c1ccc(C)cc1)Nc1cccc(O)c1	157.2*	/	0.3	1.4	101.0	65.4*
CCOC(=O)c1ccc(NC(=O)c2ccccc2C)cc1	89.3	/	0.9	1.74	126.2	13.3
Cc1onc(-c2c(F)cccc2Cl)c1C(=O)ONC(=O)c1ccccc1	/	19.4	/	/	/	/
CCOc1ccc(-c2nc(-c3cccnc3)no2)cc1OCC	/	-1.4	1	0.62	95.2	-3.9
Cc1nc2nc(-c3ccc(Cl)cc3)[nH]n2c(=O)c1C	1.6	8.9	0.3	2.2	123.4	66.3*
O=C1NN(c2ccccc2)C(=O)/C1=C/c1ccc(-c2ccc(Cl)c(C(=O)O)c2)o1	10.8	9.2	1	1.11	100.6	1.1
COc1ccc(NC(=O)C(=O)NCCN2CCN(C(=O)c3ccco3)CC2)cc1	-0.9	3.4	1.1	1.1	93.9	-7.2
COc1ccccc1NCC(=O)N/N=C(\C)c1cccs1	0.5	12.9	1	1.14	102.4	-3.8
COC(=O)c1ccc(N=NNc2ccccc2)cc1	63.3	-8.1	0.9	2.48	146.0*	14.6
CC1CC1C(=O)OCC(=O)Nc1cccc([N+](=O)[O-])c1 (stereo not drawn)	-20.6	1.1	1.1	1.44	96.9	-5.0
Nc1[nH]c(N=NC(=O)c2ccccc2)c2ccccc12	131.9	7.1	0.4	3.37*	142.2*	60.8*
Cc1cc(=O)[nH]c(S/C=C/c2ccccc2)n1	10.0	2.6	0.2	4.14*	94.4	77.3*
Cc1cccc(CC(=O)c2c[nH]c3ccccc23)c1	/	-3.8	/	/	/	/
SMILES	APP 5'UTR act	Rad51 HR inh	FLuc act counter	NF-kB expr up	STAT1 activator	FLuc inhib CS
Cc1cc(N)n(-c2ccccc2C)n1	-6.0	1.2	1	1.25	100.1	-2.0
CC(C)N1CCC2(CC1)N=C(c1ccc3c(c1)OCO3)CC(c1cc(Cl)ccc1O)N2 (stereo not drawn)	53.0	-10.7	1.1	4.66*	86.2	-12.4
O=C(O)c1ccc(NC(=O)c2cn(-c3ccccc3)nc2-c2ccc(F)cc2)cc1	10.9	/	0.8	1.63	135.1*	23.8
C=CC[C@]12CC=CC(=O)[C@@]1(O)O[C@H](c1ccc(OC)c(OC)c1)[C@H]2C	/	-5.0	/	/	/	/
CC1=NNC(=O)c2ccccc2O1	-6.8	-25.7	1.1	1.04	95.0	-6.9
COc1ccc(OC(=O)c2cccc([N+](=O)[O-])c2)c(C(=O)/C=C/c2cccs2)c1	-10.7	18.1	1	3.44*	101.8	-0.2
CCOC(=O)c1ccc(N=Nc2c(C)c(C#N)c(O)[nH]c2=O)cc1	135.3*	-13.2	1	3.56*	101.0	-0.2
O=C(N/N=C/c1ccc(C(F)(F)F)cc1)c1ccc(O)cc1	32.7	15.4	0.5	1.82	112.4	52.9*
